Assay results as given in ChEMBL document CHEMBL1125418, “Antimycobacterial activity of a series of pyrazinoic acid esters” (1992).
In brackets after ≈: the same amount, converted by molar mass.

Assays:
Type in all cases: functional
[1] = tested on: Mycobacterium tuberculosis; experiment: In vitro activity against Mycobacterium. tuberculosis (strain type-BUR)at pH 5.8; conditions: Mycobacterium tuberculosis; read-out: MIC
[2] = tested on: Mycobacterium tuberculosis; experiment: In vitro activity against Mycobacterium. tuberculosis (strain type-BUR)at pH 6.6
Outline: (§1)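 Twofold serial dilutions (200–3.12 µg/mL) in 7H10 agar with 10% OADC enrichment at pH 6.6, in compartmented plates. Plates were stored at 4 °C and used within 24–48 h. A no-drug compartment served as control for each isolate. Plates were incubated for 4 weeks at 37 °C. MIC was the lowest concentration giving 99% (2 log) growth inhibition.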

[3] = tested on: Mycobacterium tuberculosis; experiment: In vitro activity against Mycobacterium. tuberculosis (strain type-ATCC 35828)at pH 6.6; outline: as §1
[4] = tested on: Mycobacterium kansasii; experiment: In vitro activity against Mycobacterium. kansasii (strain type-SWK)at pH 5.8
Outline: (§2)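 Pyrazinamide-resistant isolate SWK tested on Middlebrook 7H10 agar plus 10% OADC adjusted to pH 5.8. Compartmented plates hold 2-fold dilutions from 200 to 3.12 µg/mL, prepared 24–48 h before use and kept at 4 °C, with a drug-free compartment. Incubation was 37 °C for 4 weeks. MIC is the lowest level causing 99% (2 log) growth inhibition.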

[5] = tested on: Mycobacterium tuberculosis; experiment: In vitro activity against Mycobacterium. tuberculosis (strain type-ATCC 35828)at pH 5.8
Outline: (§3)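 Middlebrook 7H10 agar plus 10% OADC at pH 5.8 in compartmented plates, with serial twofold dilutions from 200 to 3.12 µg/mL. Plates were prepared 24–48 h before use and stored at 4 °C. A drug-free compartment was included per isolate. Incubation was 37 °C for 4 weeks. MIC was the lowest level producing 99% (2 log) inhibition of growth.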

[6] = tested on: Mycobacterium kansasii; experiment: In vitro activity against Mycobacterium. kansasii (strain type-SWK) […]
[7] = tested on: Mycobacterium tuberculosis; experiment: In vitro activity against Mycobacterium strain ATCC 35828 (Mycobacterium tuberculosis)
Outline: (§4)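 Agar dilution in compartmented plates of Middlebrook 7H10 agar with 10% OADC, adjusted to pH 5.8 or pH 6.6. Twofold compound dilutions spanned 200–3.12 µg/mL. Plates were made 24–48 h ahead and held at 4 °C. MIC (µg/mL) was the lowest concentration giving 99% (2 log) growth inhibition.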

[8] = tested on: Mycobacterium tuberculosis; experiment: In vitro activity against Mycobacterium strain BAK (Mycobacterium tuberculosis); conditions: Mycobacterium tuberculosis; read-out: MIC
[9] = tested on: Mycobacterium tuberculosis; experiment: In vitro activity against Mycobacterium strain BUR (Mycobacterium tuberculosis); outline: as §4
[10] = tested on: Mycobacterium tuberculosis; experiment: In vitro activity against Mycobacterium tuberculosis (strain type-BUR) at pH 5.8; outline: as §3
[11] = tested on: Mycobacterium tuberculosis; experiment: In vitro activity against Mycobacterium strain CES (Mycobacterium tuberculosis); outline: as §4
[12] = tested on: Mycobacterium tuberculosis; experiment: In vitro activity against Mycobacterium strain DOL (Mycobacterium tuberculosis); conditions: Mycobacterium tuberculosis; read-out: MIC
[13] = tested on: Mycobacterium tuberculosis; experiment: In vitro activity against Mycobacterium strain DOU (Mycobacterium tuberculosis); outline: as §4
[14] = tested on: Mycobacterium tuberculosis; experiment: In vitro inhibitory activity against Mycobacterium tuberculosis (strain type-ATCC 35828) pH 6.6; outline: as §1
[15] = tested on: Mycobacterium tuberculosis; experiment: In vitro inhibitory activity against Mycobacterium tuberculosis (strain type-ATCC 35828)at pH 5.8; outline: as §3
[16] = tested on: Mycobacterium tuberculosis; experiment: In vitro activity against Mycobacterium strain GLA (Mycobacterium tuberculosis); conditions: Mycobacterium tuberculosis; read-out: MIC
[17] = tested on: Mycobacterium kansasii; experiment: In vitro inhibitory activity against Mycobacterium kansasii (strain type-SWK) pH 6.6
Outline: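 MIC for pyrazinamide-resistant isolate SWK by agar dilution in Middlebrook 7H10 with 10% OADC at pH 6.6. Serial 2-fold dilutions run 200–3.12 µg/mL in compartmented plates prepared 24–48 h in advance and stored at 4 °C. A drug-free control is included. Plates were held at 37 °C for 4 weeks. The endpoint is 99% (2 log) inhibition of growth.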

[18] = tested on: Mycobacterium kansasii; experiment: In vitro inhibitory activity against Mycobacterium kansasii (strain type-SWK)at pH 5.8; outline: as §2
[19] = tested on: Mycobacterium kansasii; experiment: In vitro activity against Mycobacterium strain SWK (Mycobacterium kansasii)
Outline: (§5)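 Agar dilution MIC against pyrazinamide-resistant clinical isolates on Middlebrook 7H10 agar with 10% OADC at pH 5.8 or pH 6.6. Serial 2-fold dilutions span 200–3.12 µg/mL in compartmented plates made 24–48 h ahead and stored at 4 °C. Each isolate has a drug-free control. Plates were incubated at 37 °C for 4 weeks. MIC is the lowest concentration giving 99% (2 log) growth inhibition.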

[20] = tested on: Mycobacterium tuberculosis; experiment: In vitro inhibitory activity against Mycobacterium tuberculosis (strain type-H37Rv) at pH 6.6; conditions: Mycobacterium tuberculosis; read-out: MIC
[21] = tested on: Mycobacterium tuberculosis; experiment: In vitro inhibitory activity against Mycobacterium tuberculosis (strain type-H37Rv) at pH 5.8; outline: as §3
[22] = tested on: Mycobacterium tuberculosis; experiment: In vitro activity against Mycobacterium strain ING (Mycobacterium tuberculosis); outline: as §4
[23] = tested on: Mycobacterium tuberculosis; experiment: In vitro activity against Mycobacterium strain LEL (Mycobacterium tuberculosis); conditions: Mycobacterium tuberculosis; read-out: MIC
[24] = tested on: Mycobacterium tuberculosis; experiment: In vitro activity against Mycobacterium strain MCQ (Mycobacterium tuberculosis); outline: as §4
[25] = tested on: Mycobacterium tuberculosis; experiment: In vitro activity against Mycobacterium strain SMA (Mycobacterium tuberculosis); conditions: Mycobacterium tuberculosis; read-out: MIC
[26] = tested on: Mycobacterium tuberculosis; experiment: In vitro activity against Mycobacterium strain WOO (Mycobacterium tuberculosis); outline: as §4
[27] = tested on: Mycobacterium tuberculosis; experiment: In vitro activity against Mycobacterium strain DUB (Mycobacterium tuberculosis); conditions: Mycobacterium tuberculosis; read-out: MIC
[28] = tested on: Mycobacterium kansasii; experiment: In vitro activity against Mycobacterium strain SCH (Mycobacterium kansasii); outline: as §5

CC(C)(C)c1ccc(OC(=O)c2cnccn2)cc1
MIC [1]: 25 µg/mL (≈ 97.5 µM)
MIC [2]: 50 µg/mL (≈ 195 µM)
MIC [3]: 25 µg/mL (≈ 97.5 µM)
MIC [4]: 25 µg/mL (≈ 97.5 µM)
MIC [5]: 25 µg/mL (≈ 97.5 µM)

O=C(OCCCl)c1cnccn1
MIC [1]: 6.25 µg/mL (≈ 33.5 µM)
MIC [6]: 25 µg/mL (≈ 134 µM)
MIC [5]: 25 µg/mL (≈ 134 µM)

CN(C)CCOC(=O)c1cnccn1
MIC [7]: 50 µg/mL (≈ 256 µM)
MIC [8]: 25 µg/mL (≈ 128 µM)
MIC [9]: 25 µg/mL (≈ 128 µM)
MIC [10]: 25 µg/mL (≈ 128 µM)
MIC [11]: 25 µg/mL (≈ 128 µM)
MIC [12]: 12.5 µg/mL (≈ 64 µM)
MIC [13]: 25 µg/mL (≈ 128 µM)
MIC [14]: > 200 µg/mL
MIC [15]: 25 µg/mL (≈ 128 µM)
MIC [16]: 25 µg/mL (≈ 128 µM)
MIC [17]: > 200 µg/mL
MIC [18]: 200 µg/mL (≈ 1020 µM)
MIC [19]: 100 µg/mL (≈ 512 µM)
MIC [20]: 100 µg/mL (≈ 512 µM)
MIC [21]: 12.5 µg/mL (≈ 64 µM)
MIC [22]: 25 µg/mL (≈ 128 µM)
MIC [23]: 25 µg/mL (≈ 128 µM)
MIC [24]: 25 µg/mL (≈ 128 µM)
MIC [25]: 25 µg/mL (≈ 128 µM)
MIC [26]: 25 µg/mL (≈ 128 µM)
MIC [27]: 25 µg/mL (≈ 128 µM)
MIC [28]: 50 µg/mL (≈ 256 µM)
